Assay results published in paper PMC11374989 (Asian Journal of Pharmaceutical Sciences, 2024).
In brackets after ≈: the same amount, converted by molar mass.

Columns and labels:
TNF-α = assay: Anti-inflammatory activity, ELISA, LPS-treated HaCaT cells; format: cell-based; settings: 5 µmol/l for 12 h, then 1 µg/ml LPS 24 h, vs LPS, n = 3
In short: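 HaCaT cells were grown in DMEM with 10% FBS and 1% penicillin at 37 °C and 5% CO2. They were seeded in 6-well plates and precultured to 80% confluence. Test compound was given for 12 h, then 1 µg/ml LPS for 24 h. Medium-only (36 h) and LPS-only groups served as controls. TNF-α in the supernatant was measured by ELISA; n = 3.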

IL-8 mRNA = assay: RT-PCR of inflammatory factors, LPS-treated HaCaT cells; format: cell-based; settings: 5 µmol/l for 12 h, then 1 µg/ml LPS 24 h, n = 3
[1] = Visualization of skin penetration by CLSM; format: in vitro ADME, BALB/c-nu nude mice; settings: 6 h treatment
In short: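 Dorsal skin was excised from six-week-old male BALB/c-nu nude mice and cleared of subcutaneous tissue. It was exposed to C6-loaded nanoparticles of the test compound, since the compound itself fluoresces weakly. Skin was processed as in the HPLC retention study, then imaged by confocal microscopy. Mean skin fluorescence intensity was calculated per group.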

[2] = Oil-water distribution coefficient; format: physicochemical; settings: n-octanol/water, logP Average, 25 °C, n = 3
P. acnes [3] = assay: Minimum inhibition concentration; format: cell-based, Propionibacterium acnes; settings: P. acnes (GDMCC 1.243), anaerobic, 1.5 × 10^6 CFU/ml, 48 h
In short: (§1)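 The parent compound was dissolved in DMSO/saline (1:9) and NPs were diluted in water. Samples were serially diluted (1:1 to 1:256, v/v) in LB or RCM broth and incubated 48 h with bacteria. Growth was scored visually. P. acnes (GDMCC 1.243) was grown on RCM at 37 °C anaerobically; S. aureus (GDMCC 1.1220) and S. epidermidis (GDMCC 1.143) were grown on NA at 37 °C.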

NF-κB (p65) = assay: Immunohistochemical observation of skin; format: in vivo, BALB/c-nu mice; settings: after 7 d topical hydrogel, vs control group, n = 3
In short: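 P. acnes-infected nude mice were treated topically with 1 mg/ml hydrogel. Skin was collected at the end of treatment and paraffin sections were immunostained with mouse anti-NF-κB p65 antibody (1:400). Staining was quantified as average optical density (AOD) per group by image analysis.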

[4] = tested on: P. acnes-induced skin inflammation; assay: P. acnes infection; format: in vivo, BALB/c-nu mice
In short: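 Six-week-old male BALB/c-nu mice were acclimatized 3 d. They received P. acnes (1.5 × 10^8 CFU/ml) daily by intradermal injection into dorsal skin at 0.05 ml/10 g; the blank group was not injected. Test compound in 1 mg/ml Carbopol 940 hydrogel was applied topically to the inflamed area at 0.05 g/10 g; controls were left untreated. Swelling length and width were measured by caliper, with volume V = a×b²/2.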

P. acnes [5] = assay: In vivo antibacterial efficiency; parameters: species or system BALB/c-nu mice; settings: after 7 d of treatment, vs control, n = 3
In short: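 Six-week-old male BALB/c-nu mice were acclimatized for 3 d. They received daily intradermal dorsal injections of P. acnes at 1.5 x 10^8 CFU/ml, 0.05 ml/10 g. Test compound in 1 mg/ml Carbopol 940 hydrogel was applied topically at 0.05 g/10 g; controls were untreated. At the end, 8 mm punch biopsies were homogenized in 2 ml PBS and diluted 10 times. A 0.1 ml aliquot was plated on RCM and grown anaerobically at 37 °C for 48 h. Colonies were counted and expressed as treated vs control (%).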

Sau. = assay: Minimum inhibition concentration; format: cell-based, Staphylococcus aureus; settings: Sau. (GDMCC 1.1220), 1.5 × 10^6 CFU/ml, 48 h
In short: as §1

Sep. = assay: Minimum inhibition concentration; format: cell-based, Staphylococcus epidermidis; settings: Sep. (GDMCC 1.143), 1.5 × 10^6 CFU/ml, 48 h
In short: as §1

| Compound | TNF-α expression level in supernatant (TNF-α) | IL-8 mRNA expression (IL-8 mRNA) | Penetration of C6 into the skin (CLSM) [1] | logP at 24 h [2] | MIC (P. acnes [3]) | NF-κB p65 expression in skin (AOD) (NF-κB (p65)) | Body weight and skin tolerance ([4]; 7-d treatment period, topical 1 mg/ml hydrogel) | Reduction in swelling volume ([4]; Day 7 of treatment, topical 1 mg/ml hydrogel (Carbopol 940), 0.05 g/10 g, n = 6) | Histomorphological observation (HE staining) of skin ([4]; after 7 d topical 1 mg/ml hydrogel) | Quantity of P. acnes in the skin (P. acnes [5]) | MIC (Sau.) | MIC (Sep.) |
| --- | --- | --- | --- | --- | --- | --- | --- | --- | --- | --- | --- | --- |
| CC(C)(C)c1ccc(S(=O)(=O)/C=C/C#N)cc1 [BAY11-7085] | substantially suppressed TNF-α expression | restored to normal baseline levels | – | – | – | – | – | – | – | – | – | – |
| CCN(CC)c1ccc2cc(-c3nc4ccccc4s3)c(=O)oc2c1 [C6, coumarin-6] | – | – | solely observable in the skin's stratum corneum | – | – | – | – | – | – | – | – | – |
| C[C@H]1COC2=C1C(=O)C(=O)c1c2ccc2c1CCCC2(C)C [CTS, Cryptotanshinone] | although reduced, did not reach statistical significance | – | – | 4.49 | 0.250 µmol/mL (≈ 74.1 µg/mL) | slight reduction in NF-κB p65 expression | no significant weight loss or skin dryness and erythema | 64.9% | reduction in skin thickness, accompanied by a decrease in keratinization | significantly reduced the quantity of P. acnes in the skin | 0.125 µmol/mL (≈ 37 µg/mL) | 0.125 µmol/mL (≈ 37 µg/mL) |
